Data from ChEMBL document CHEMBL1122465, “Transport of antimicrobial agents using peptide carrier systems: anticandidal activity of m-fluorophenylalanine--peptide conjugates” (1983).
≈ marks a conversion by molar mass, not a printed value. Square brackets hold non-standard residues; d marks the D form. Peptide text beside a SMILES is read from it. Phe(3-F) = N[C@@H](Cc1cccc(F)c1)C(=O)O

Experiments:
Format in all cases: functional
Candida albicans [1] = assay: Zone developed against Candida albicans, when a 25.0 ug/disc was added
Candida albicans [2] = assay: Zone developed against Candida albicans, when a 3.0 ug/disc was added
Candida albicans [3] = assay: Zone developed against Candida albicans, when a 12.5 ug/disc was added
Candida albicans [4] = assay: Zone developed against Candida albicans, when a 6.0 ug/disc was added
Candida albicans [5] = assay: Minimum inhibitory concentration was determined for Candida albicans strain 759, by a microtiter broth dilution assay
Summary of the method: (§1)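 Twofold broth dilution in yeast carbon base medium with 200 μg/mL sodium glutamate, compounds 250 to 0.25 μg/mL. Inoculum grown in YCB-glutamate 15 h at 37 °C; final ~10⁴ cfu/mL. Incubated at 37 °C, read at 24 and 48 h for growth inhibition; MIC taken as lowest inhibiting concentration.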

Candida albicans [6] = assay: Zone developed against Candida albicans B-311, when a 12.5 ug/disc was added
Candida albicans [7] = assay: Minimum inhibitory concentration was determined for Candida albicans strain B311, by a microtiter broth dilution assay; summary of the method: as §1
Candida albicans [8] = assay: Zone developed against Candida albicans, when a 25.0 ug/disc was added; 25-31

| MIC (Candida albicans [5]) | MIC (Candida albicans [7]) | SMILES | Zone size (Candida albicans [1]) | Zone size (Candida albicans [2]) | Zone size (Candida albicans [3]) | Zone size (Candida albicans [4]) | Zone size (Candida albicans [6]) | further results |
| --- | --- | --- | --- | --- | --- | --- | --- | --- |
|  |  | C[C@H](N)C(=O)N[C@@H](C)C(=O)O.C[C@H](NC(=O)[C@@H](N)Cc1cccc(F)c1)C(=O)O | 0 mm | 0 mm | 0 mm | 0 mm |  |  |
| 2 µg/mL (≈ 6.15 µM) | 0.5 µg/mL (≈ 1.54 µM) | C[C@H](NC(=O)[C@H](C)NC(=O)[C@@H](N)Cc1cccc(F)c1)C(=O)O |  |  |  |  | 24 mm |  |
| > 250 µg/mL | > 250 µg/mL | C[C@H](NC(=O)[C@H](C)NC(=O)[C@H](N)Cc1cccc(F)c1)C(=O)O |  |  |  |  |  |  |
|  |  | C[C@H](N)C(=O)N[C@@H](C)C(=O)O.C[C@H](NC(=O)[C@H](C)NC(=O)[C@@H](N)Cc1cccc(F)c1)C(=O)O | 24 mm | 0 mm | 18 mm | 16 mm |  |  |
| 63 µg/mL (≈ 141 µM) | 8 µg/mL (≈ 18 µM) | CSCC[C@H](NC(=O)[C@H](CCSC)NC(=O)[C@@H](N)Cc1cccc(F)c1)C(=O)O |  |  |  |  |  |  |
| > 200 µg/mL | > 200 µg/mL | C[C@H](NC(=O)[C@H](N)Cc1cccc(F)c1)C(=O)O |  |  |  |  |  |  |
|  |  | C[C@H](N)C(=O)N[C@@H](C)C(=O)N[C@@H](C)C(=O)O.C[C@H](NC(=O)[C@@H](N)Cc1cccc(F)c1)C(=O)O | 0 mm | 0 mm | 0 mm | 0 mm |  |  |
|  |  | C[C@H](NC(=O)[C@H](C)NC(=O)[C@@H](N)Cc1cccc(F)c1)C(=O)O.O=C(O)[C@@H]1CCCN1 |  |  |  |  | 27 mm |  |
| 4 µg/mL (≈ 15.7 µM) | 2 µg/mL (≈ 7.87 µM) | C[C@H](NC(=O)[C@@H](N)Cc1cccc(F)c1)C(=O)O |  |  |  |  |  |  |
|  |  | C[C@H](NC(=O)[C@H](C)NC(=O)[C@@H](N)Cc1cccc(F)c1)C(=O)O.N[C@@H](Cc1c[nH]cn1)C(=O)O |  |  |  |  | 25 mm |  |
|  |  | C[C@H](NC(=O)[C@H](C)NC(=O)[C@@H](N)Cc1cccc(F)c1)C(=O)O.N[C@@H](Cc1c[nH]c2ccccc12)C(=O)O |  |  |  |  | 24 mm |  |
| 63 µg/mL (≈ 194 µM) | 2 µg/mL (≈ 6.15 µM) | C[C@H](N)C(=O)N[C@@H](C)C(=O)N[C@@H](Cc1cccc(F)c1)C(=O)O (H-Ala-Ala-[Phe(3-F)]-OH) |  |  |  |  |  |  |
|  |  | C[C@H](NC(=O)CN)C(=O)O.C[C@H](NC(=O)[C@@H](N)Cc1cccc(F)c1)C(=O)O |  | 0 mm | 0 mm | 0 mm |  | Zone size (Candida albicans [8]): 25 mm |
|  |  | C[C@H](NC(=O)CN)C(=O)O.C[C@H](NC(=O)[C@H](C)NC(=O)[C@@H](N)Cc1cccc(F)c1)C(=O)O | 25 mm | 0 mm | 18 mm | 0 mm |  |  |
|  |  | C[C@H](NC(=O)[C@H](C)NC(=O)[C@@H](N)Cc1cccc(F)c1)C(=O)O.N[C@@H](Cc1ccccc1)C(=O)O |  |  |  |  | 0 mm |  |
|  |  | C[C@H](N)C(=O)N[C@@H](C)C(=O)N[C@@H](C)C(=O)O.C[C@H](NC(=O)[C@H](C)NC(=O)[C@@H](N)Cc1cccc(F)c1)C(=O)O | 0 mm | 0 mm | 0 mm | 0 mm |  |  |
|  |  | C[C@H](NC(=O)[C@H](C)NC(=O)[C@@H](N)Cc1cccc(F)c1)C(=O)O.N[C@@H](CC(=O)O)C(=O)O |  |  |  |  | 26 mm |  |
|  |  | C[C@H](NC(=O)[C@H](C)NC(=O)[C@@H](N)Cc1cccc(F)c1)C(=O)O.NCC(=O)N[C@@H](Cc1ccccc1)C(=O)O | 0 mm | 0 mm | 0 mm | 0 mm |  |  |
|  |  | CC[C@H](C)[C@H](N)C(=O)O.C[C@H](NC(=O)[C@H](C)NC(=O)[C@@H](N)Cc1cccc(F)c1)C(=O)O |  |  |  |  | 27 mm |  |
| > 250 µg/mL | > 250 µg/mL | CSCC[C@H](NC(=O)[C@H](CCSC)NC(=O)[C@H](N)Cc1cccc(F)c1)C(=O)O |  |  |  |  |  |  |
|  |  | C[C@H](NC(=O)[C@@H](N)Cc1cccc(F)c1)C(=O)O.NCC(=O)N[C@@H](Cc1ccccc1)C(=O)O | 0 mm | 0 mm | 0 mm | 0 mm |  |  |
| > 250 µg/mL | > 250 µg/mL | N[C@@H](Cc1cccc(F)c1)C(=O)O |  |  |  |  |  |  |
